Results reported in ChEMBL document CHEMBL1133148 (Bioorg Med Chem Lett, 2000).

Columns and labels:
Mu-type opioid receptor [1] = molecular target: T1, Mu-type opioid receptor (Rattus norvegicus, UniProt P33535); assay: Concentration required for inhibition of [3H]DAMGO binding to Opioid receptor mu 1 in rat brain membranes; format: cell membranes
Outline: (§1)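 Rat brain minus cerebellum, homogenised in 0.32 M sucrose and spun. The membrane pellet was preincubated 1 h at room temperature in Tris pH 7.5/NaCl to strip endogenous opioids. Filtration, scintillation counting.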

Mu-type opioid receptor [2] = molecular target: T1, Mu-type opioid receptor; assay: Binding affinity towards Opioid receptor mu 1; outline: as §1

T1 sequence (P33535 whole entry): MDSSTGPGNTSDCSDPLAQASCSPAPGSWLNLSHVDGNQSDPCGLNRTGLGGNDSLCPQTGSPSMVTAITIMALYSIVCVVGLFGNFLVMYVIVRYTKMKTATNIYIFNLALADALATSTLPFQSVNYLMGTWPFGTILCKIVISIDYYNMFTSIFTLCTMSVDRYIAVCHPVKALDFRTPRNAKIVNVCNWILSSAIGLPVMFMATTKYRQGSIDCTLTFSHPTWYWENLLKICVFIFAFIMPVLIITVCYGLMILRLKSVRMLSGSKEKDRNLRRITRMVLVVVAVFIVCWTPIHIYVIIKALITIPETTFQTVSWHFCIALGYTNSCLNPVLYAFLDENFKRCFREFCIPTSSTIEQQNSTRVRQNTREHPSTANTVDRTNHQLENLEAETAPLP

Compound `NC(=O)[C@H](Cc1ccccc1)NC(=O)[C@H](Cc1c[nH]c2ccccc12)NC(=O)C[C@H]1CCCN1C(=O)[C@@H](N)Cc1ccc(O)cc1` has an IC50 (Mu-type opioid receptor [1]) of 0.0018 µM and a Ki (Mu-type opioid receptor [2]) of 0.00033 µM.

In the case of `NC(=O)[C@H](Cc1ccccc1)NC(=O)[C@H](Cc1c[nH]c2ccccc12)NC(=O)C[C@@H]1CCCN1C(=O)[C@@H](N)Cc1ccc(O)cc1`, the IC50 (Mu-type opioid receptor [1]) is reported as 0.072 µM and the Ki (Mu-type opioid receptor [2]) is reported as 0.0104 µM.

With `NC(=O)CC(NC(=O)[C@H](Cc1c[nH]c2ccccc12)NC(=O)[C@@H]1CCCN1C(=O)[C@@H](N)Cc1ccc(O)cc1)c1ccccc1` (stereo partly drawn) the IC50 (Mu-type opioid receptor [1]) was 0.68 µM and the Ki (Mu-type opioid receptor [2]) was 0.908 µM.

Work on `NC(=O)[C@H](Cc1ccccc1)NC(=O)[C@H](Cc1c[nH]c2ccccc12)NC(=O)[C@@H]1CCCN1C(=O)CC(N)c1ccc(O)cc1` (stereo partly drawn) yielded a Ki (Mu-type opioid receptor [2]) greater than 1 µM.

`NC(=O)[C@H](Cc1ccccc1)NC(=O)CC(NC(=O)[C@@H]1CCCN1C(=O)C(N)Cc1ccc(O)cc1)c1c[nH]c2ccccc12` (single isomer, unassigned) gave a Ki (Mu-type opioid receptor [2]) greater than 1 µM.
